In ChEMBL document CHEMBL1145983, “Novel indolyl aryl sulfones active against HIV-1 carrying NNRTI resistance mutations: synthesis and SAR studies” (J Med Chem, 2003):

How the values were obtained:
[1] = system: MT-4 (Homo sapiens); test: Anti-HIV activity to protect MT-4 cells from cytopathogenicity induced by HIV-1 K103N-Y181C (MTT method)
[2] = system: Human immunodeficiency virus 1; test: Anti-HIV activity protecting MT-4 cells from HIV-1 induced cytopathogenicity; assay type: functional, organism-based; conditions: Human immunodeficiency virus 1, MT4
[3] = system: C8166; test: Anti-HIV activity to reduce the amount of p24 in C8166 cells infected with efavirenz resistance strain K103R, V179D, and P225H.; assay type: functional, cell-based, Homo sapiens
Procedure, shortened: (§1)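 Efavirenz-resistant K103R-V179D-P225H virus came from IIIB passaged in C8166 cells with efavirenz (up to 2 µM); stock 3.0 × 10^5 CCID50/mL. Acutely infected C8166 cells (1 × 10^4/well) were incubated at 37 °C with or without compound dilutions. p24 was measured by immunoenzymatic kit. Value is the concentration giving 90% p24 reduction; mean of three experiments.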

[4] = system: C8166; test: Anti-HIV activity to reduce the amount of p24 in WT IIIB infected C8166 cells; assay type: functional, cell-based; conditions: Homo sapiens
Procedure, shortened: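 HIV-1 IIIB came from supernatants of persistently infected H9/IIIB cells; stock 4.5 × 10^6 CCID50/mL. Acutely infected C8166 cells (1 × 10^4/well) were incubated at 37 °C with or without compound dilutions. p24 was measured by immunoenzymatic kit. Value is the concentration reducing p24 by 90%; mean of three experiments.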

[5] = system: Human immunodeficiency virus 1; test: Selectivity ratio of CC50/EC50; assay type: functional
Procedure, shortened: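 Ratio of CC50 (MTT viability of mock-infected MT-4 cells) to EC50 (MTT-based 50% protection of HIV-1-infected MT-4 cells from cytopathicity), both determined in parallel.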

[6] = system: MT4; test: Cytotoxicity, reducing the vaiability of mock-infected cells; assay type: functional; conditions: Homo sapiens
[7] = system: MT4; test: Anti-HIV activity to protect MT-4 cells from HIV-1 induced cytopathogenicity by MTT method Y181C; assay type: functional, cell-based; conditions: Homo sapiens
Procedure, shortened: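 Acutely infected MT-4 cells (1 × 10^4/well) exposed to serial compound dilutions, then HIV-1 (wt IIIB from H9/IIIB supernatant, or Y181C mutant NIH N119) at inoculum giving full cytopathicity by day 4; 37 °C incubation; viability read by MTT. EC50 = µM giving 50% protection from virus-induced cytopathicity; mean ± SE of three experiments.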

[8] = target: Human immunodeficiency virus type 1 reverse transcriptase (Human immunodeficiency virus 1, UniProt Q72547, K103N); test: Activity to inhibit HIV-1 Reverse transcriptase activity in K103N
Procedure, shortened: (§2)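 Purified recombinant RT (wt or K103N mutant) assayed for RNA-dependent DNA polymerase activity. Buffer: 50 mM Tris-HCl pH 7.8, 80 mM KCl, 6 mM MgCl2, 1 mM DTT, 0.1 mg/mL BSA. Template:primer was poly(rC)-oligo(dG)12-18 at 0.5 OD260 unit/mL, with [3H]dGTP. Incubated 30 min at 37 °C; acid-insoluble radioactivity counted on glass-fibre filters. IC50 reported as mean of two experiments.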

[9] = target: Human immunodeficiency virus type 1 reverse transcriptase (Human immunodeficiency virus 1, UniProt Q72547); test: Activity to inhibit HIV-1 Reverse transcriptase activity in WT IIIB
Procedure, shortened: as §2

[10] = system: MT-4 (Homo sapiens); test: Anti-HIV activity to protect MT-4 cells from cytopathogenicity induced by HIV-1 K103N-Y181C (MTT method); remark: listed apart in the source
[11] = system: C8166; test: Anti-HIV activity to reduce the amount of p24 in C8166 cells infected with efavirenz resistance strain; assay type: functional, cell-based; conditions: Homo sapiens
Procedure, shortened: as §1

| Structure (SMILES) | EC50 [1] [nM] | EC50 [2] [nM] | EC90 [3] [nM] | EC90 [4] [nM] | Selectivity index [5] | CC50 [6] [nM] | EC50 [7] [nM] | IC50 [8] [nM] | IC50 [9] [nM] | EC50 [10] [nM] | EC90 [11] [nM] |
| --- | --- | --- | --- | --- | --- | --- | --- | --- | --- | --- | --- |
| Cc1ccccc1S(=O)(=O)c1c(C(N)=O)[nH]c2ccc(Cl)cc12 | 10000 | 1 | 2600 | 5 | >200000 | > 200000 |  |  |  |  |  |
| Cc1cccc(S(=O)(=O)c2c(C(N)=O)[nH]c3ccc(Cl)cc23)c1 | 7000 | 1 | 260 | 5 | >200000 | > 200000 | 6 |  |  |  |  |
| Cc1ccc(S(=O)(=O)c2c(C(N)=O)[nH]c3ccc(Cl)cc23)cc1 |  | 3 |  | 10 | >66667 | > 200000 | 20 | > 5000 | 72 | > 100000 |  |
| NC(=O)c1[nH]c2ccc(Cl)cc2c1S(=O)(=O)c1ccccc1 [L-737126] |  | 1 |  | 7 | 45000 | 45000 |  | > 5000 | 25 |  | 900 |
